Assay results published in ChEMBL document CHEMBL4196175, “First SAR Study for Overriding NRAS Mutant Driven Acute Myeloid Leukemia” (J Med Chem, 2018).
The source made the active and inactive calls. No cut-off for these calls is given here.

Key:
[1] = Cmax in mouse at 10 mg/kg, po; assay type: ADME, organism-based; design: dose 10 mg/kg, route oral; conditions: in vivo
[2] = target: Platelet-derived growth factor receptor alpha (Homo sapiens) (UniProt P16234); test: Inhibition of human PDGFRa at 1 uM relative to control
[3] = AUClast in mouse at 10 mg/kg, po; assay type: ADME, organism-based; design: dose 10 mg/kg, time 0 - last, route oral; conditions: in vivo
[4] = target: Proto-oncogene tyrosine-protein kinase Src (Homo sapiens) (UniProt P12931); conditions: 1 uM
[5] = Half life in mouse at 10 mg/kg, po; assay type: ADME, organism-based; conditions: in vivo
[6] = tested on: OCI-AML-3; test: Antileukemic activity against human OCI-AML3 cells harboring NRAS-Q61L mutant xenografted in immunodeficient mouse assessed as tumor volume at 15 mg/kg/day, po qd administered on day 21 post implantation measured on day 20 post dose (reference value: 100%); assay type: functional
[7] = target: Tyrosine-protein kinase Yes (Homo sapiens) (UniProt P07947); test: Inhibition of human YES at 1 uM relative to control
[8] = AUCinfinity in mouse at 10 mg/kg, po; assay type: ADME, organism-based; design: dose 10 mg/kg, route oral, time infinity; conditions: in vivo
[9] = tested on: BaF3; test: Induction of apoptosis in mouse BA/F3 cells expressing NRAS-G12D mutant assessed as increase in apoptotic cell after 24 hrs by annexin V/propidium iodide staining based FACS analysis; assay type: functional
In short: (§1)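 Apoptosis scored by flow cytometry after FITC-annexin V/propidium iodide dual staining following 24 h exposure, at 1 µM or a range of indicated concentrations; three independent experiments, mean with SD, one-way ANOVA.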

[10] = target: Serine/threonine-protein kinase A-Raf (Homo sapiens) (UniProt P10398); test: Inhibition of human ARAF at 1 uM relative to control
[11] = MRTinfinity in mouse at 10 mg/kg, po; assay type: ADME, organism-based; conditions: in vivo
[12] = target: Discoidin domain-containing receptor 2 (Homo sapiens) (UniProt Q16832); test: Inhibition of human DDR2 at 1 uM relative to control
[13] = Tmax in mouse at 10 mg/kg, po; assay type: ADME, organism-based; conditions: in vivo
[14] = target: Tyrosine-protein kinase JAK1 (Homo sapiens) (UniProt P23458); test: Inhibition of human JAK1 at 1 uM relative to control
[15] = tested on: OCI-AML-3; test: Antileukemic activity against human OCI-AML3 cells harboring NRAS-Q61L mutant xenografted in immunodeficient mouse assessed as tumor volume at 25 mg/kg/day, po qd administered on day 21 post implantation measured on day 20 post dose (reference value: 100%); assay type: functional
[16] = target: Platelet-derived growth factor receptor beta (Homo sapiens) (UniProt P09619); test: Inhibition of human PDGFRbeta at 1 uM relative to control
[17] = target: Serine/threonine-protein kinase B-raf (Homo sapiens) (UniProt P15056); test: Inhibition of human BRAF at 1 uM relative to control
[18] = tested on: BaF3; test: Antileukemic activity against mouse BA/F3 cells harboring NRAS-G12D mutant allografted in immunodeficient mouse assessed as median survival time at 15 mg/kg/day, po qd administered on day 6 post implantation (reference value: 23 days); assay type: functional
[19] = target: Fibroblast growth factor receptor 2 (Homo sapiens) (UniProt P21802); test: Inhibition of human FGFR2 at 1 uM relative to control
[20] = target: Tyrosine-protein kinase CSK (Homo sapiens) (UniProt P41240); test: Inhibition of human CSK at 1 uM relative to control
[21] = tested on: OCI-AML-3; test: Induction of apoptosis in human OCI-AML3 cells harboring NRAS Q61L mutant assessed as increase in apoptotic cells after 24 hrs by annexin V/propidium iodide staining based FACS analysis; assay type: functional, cell-based; in short: as §1
[22] = target: Serine/threonine-protein kinase SIK1 (Homo sapiens) (UniProt P57059); test: Inhibition of human SIK1 at 1 uM relative to control
[23] = target: Ephrin type-A receptor 1 (Homo sapiens) (UniProt P21709); test: Inhibition of human EphA1 at 1 uM relative to control
[24] = target: T1, Mitogen-activated protein kinase kinase kinase kinase 2 (Homo sapiens) (UniProt Q12851); conditions: 1 uM
T1 sequence (whole entry): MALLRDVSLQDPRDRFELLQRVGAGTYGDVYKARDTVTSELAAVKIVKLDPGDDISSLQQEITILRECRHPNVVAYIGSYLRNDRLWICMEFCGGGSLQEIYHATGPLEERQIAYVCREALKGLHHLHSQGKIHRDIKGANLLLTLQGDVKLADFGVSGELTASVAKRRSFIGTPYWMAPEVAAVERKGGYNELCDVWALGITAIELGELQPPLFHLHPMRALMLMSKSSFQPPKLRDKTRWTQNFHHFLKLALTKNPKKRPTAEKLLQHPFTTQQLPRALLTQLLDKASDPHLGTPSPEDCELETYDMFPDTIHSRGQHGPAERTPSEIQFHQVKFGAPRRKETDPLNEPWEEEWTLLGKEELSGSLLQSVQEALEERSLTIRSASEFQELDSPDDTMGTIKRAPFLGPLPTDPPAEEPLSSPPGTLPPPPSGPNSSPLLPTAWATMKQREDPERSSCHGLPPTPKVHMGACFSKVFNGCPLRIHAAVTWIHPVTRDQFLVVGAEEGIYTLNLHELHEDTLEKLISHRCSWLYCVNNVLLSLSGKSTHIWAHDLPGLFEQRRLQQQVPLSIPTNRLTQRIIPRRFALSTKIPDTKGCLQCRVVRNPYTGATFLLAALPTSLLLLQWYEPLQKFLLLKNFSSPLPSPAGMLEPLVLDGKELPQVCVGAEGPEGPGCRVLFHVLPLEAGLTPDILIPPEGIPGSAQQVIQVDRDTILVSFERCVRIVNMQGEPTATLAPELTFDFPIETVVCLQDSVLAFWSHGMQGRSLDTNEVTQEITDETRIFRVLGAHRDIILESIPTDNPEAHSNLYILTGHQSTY

[25] = target: Cytoplasmic tyrosine-protein kinase BMX (Homo sapiens) (UniProt P51813); conditions: 1 uM
[26] = target: Tyrosine-protein kinase ABL2 (Homo sapiens) (UniProt P42684); test: Inhibition of human ABL2 at 1 uM relative to control
[27] = tested on: Mus musculus; test: Toxicity in immunodeficient mouse allografted with mouse BA/F3 cells harboring NRAS-G12D mutant assessed as body weight loss at 15 to 25 mg/kg/day, po qd administered on day 6 post implantation; assay type: organism-based; conditions: in vivo
In short: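 Immunodeficient mice were given Ba/F3-NRAS-G12D/luciferase cells by tail-vein injection and then dosed orally once daily, with a vehicle-only cohort as control. Body weight was followed during treatment. The bioluminescence cohorts had n=4 and were treated for 3 weeks.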

[28] = target: Tyrosine-protein kinase Blk (Homo sapiens) (UniProt P51451); test: Inhibition of human BLK at 1 uM relative to control
[29] = tested on: BaF3; test: Induction of apoptosis in mouse BA/F3 cells expressing NRAS-G12D mutant assessed as decrease in bcl2 levels at 1 uM after 24 hrs by Western blot analysis; assay type: functional, cell-based
In short: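 Cells treated 24 h with indicated concentrations (1 µM; 5 µM also used in Ba/F3-NRAS-G12D); cleaved PARP, cleaved caspase 3, bcl-2 and MCL1 detected by western blot with actin as loading control.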

Fibroblast growth factor receptor 2 (Homo sapiens), sequence (P21802 22-821 limits assumed): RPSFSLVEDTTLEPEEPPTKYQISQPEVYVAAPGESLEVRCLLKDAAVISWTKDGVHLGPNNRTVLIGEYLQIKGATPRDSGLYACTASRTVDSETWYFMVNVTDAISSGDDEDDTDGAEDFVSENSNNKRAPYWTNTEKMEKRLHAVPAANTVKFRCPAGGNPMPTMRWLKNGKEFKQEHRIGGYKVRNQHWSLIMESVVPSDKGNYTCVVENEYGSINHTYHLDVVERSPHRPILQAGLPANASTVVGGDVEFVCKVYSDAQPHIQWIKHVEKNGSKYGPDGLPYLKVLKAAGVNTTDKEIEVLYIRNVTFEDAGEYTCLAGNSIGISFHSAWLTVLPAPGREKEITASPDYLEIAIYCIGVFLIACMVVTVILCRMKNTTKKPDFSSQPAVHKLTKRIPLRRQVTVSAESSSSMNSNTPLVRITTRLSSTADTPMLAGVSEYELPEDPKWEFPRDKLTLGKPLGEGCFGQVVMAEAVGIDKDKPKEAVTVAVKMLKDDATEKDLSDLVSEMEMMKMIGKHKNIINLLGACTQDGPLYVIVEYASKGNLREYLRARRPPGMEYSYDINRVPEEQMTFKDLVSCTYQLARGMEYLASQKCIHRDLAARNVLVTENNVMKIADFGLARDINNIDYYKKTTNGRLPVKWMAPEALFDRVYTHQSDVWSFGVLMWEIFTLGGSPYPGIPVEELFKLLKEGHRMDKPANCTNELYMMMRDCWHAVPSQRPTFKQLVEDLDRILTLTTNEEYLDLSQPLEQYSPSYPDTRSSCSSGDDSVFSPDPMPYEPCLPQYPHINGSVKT
Platelet-derived growth factor receptor beta (Homo sapiens), sequence (P09619 whole entry): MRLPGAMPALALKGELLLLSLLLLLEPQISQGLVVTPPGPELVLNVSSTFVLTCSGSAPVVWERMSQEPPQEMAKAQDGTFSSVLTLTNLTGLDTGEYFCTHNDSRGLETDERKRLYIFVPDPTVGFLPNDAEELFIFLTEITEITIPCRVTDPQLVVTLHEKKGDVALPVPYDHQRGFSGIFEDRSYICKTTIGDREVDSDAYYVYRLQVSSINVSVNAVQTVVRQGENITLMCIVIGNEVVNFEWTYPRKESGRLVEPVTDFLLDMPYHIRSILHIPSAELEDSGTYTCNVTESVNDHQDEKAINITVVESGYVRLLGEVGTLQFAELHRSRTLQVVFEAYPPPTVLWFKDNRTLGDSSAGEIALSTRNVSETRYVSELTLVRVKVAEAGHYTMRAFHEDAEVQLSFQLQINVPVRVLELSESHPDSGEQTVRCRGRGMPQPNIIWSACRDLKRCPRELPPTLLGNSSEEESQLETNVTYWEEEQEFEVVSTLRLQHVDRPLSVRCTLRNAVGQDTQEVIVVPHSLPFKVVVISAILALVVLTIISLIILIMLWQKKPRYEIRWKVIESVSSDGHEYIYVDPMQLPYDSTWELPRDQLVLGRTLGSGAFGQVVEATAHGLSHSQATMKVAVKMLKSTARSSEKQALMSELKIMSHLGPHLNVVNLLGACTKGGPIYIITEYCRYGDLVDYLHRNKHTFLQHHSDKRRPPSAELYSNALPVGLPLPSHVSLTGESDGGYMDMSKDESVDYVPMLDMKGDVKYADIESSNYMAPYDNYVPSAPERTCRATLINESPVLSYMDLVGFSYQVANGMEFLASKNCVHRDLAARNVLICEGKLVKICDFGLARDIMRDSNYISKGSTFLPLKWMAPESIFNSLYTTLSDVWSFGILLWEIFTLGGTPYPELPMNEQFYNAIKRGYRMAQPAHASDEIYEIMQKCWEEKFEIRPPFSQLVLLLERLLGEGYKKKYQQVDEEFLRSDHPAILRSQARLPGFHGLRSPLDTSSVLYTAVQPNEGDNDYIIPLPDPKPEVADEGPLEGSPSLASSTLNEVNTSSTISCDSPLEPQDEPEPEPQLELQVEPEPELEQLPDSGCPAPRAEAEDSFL
Tyrosine-protein kinase Yes (Homo sapiens), sequence (P07947 2-543 limits assumed): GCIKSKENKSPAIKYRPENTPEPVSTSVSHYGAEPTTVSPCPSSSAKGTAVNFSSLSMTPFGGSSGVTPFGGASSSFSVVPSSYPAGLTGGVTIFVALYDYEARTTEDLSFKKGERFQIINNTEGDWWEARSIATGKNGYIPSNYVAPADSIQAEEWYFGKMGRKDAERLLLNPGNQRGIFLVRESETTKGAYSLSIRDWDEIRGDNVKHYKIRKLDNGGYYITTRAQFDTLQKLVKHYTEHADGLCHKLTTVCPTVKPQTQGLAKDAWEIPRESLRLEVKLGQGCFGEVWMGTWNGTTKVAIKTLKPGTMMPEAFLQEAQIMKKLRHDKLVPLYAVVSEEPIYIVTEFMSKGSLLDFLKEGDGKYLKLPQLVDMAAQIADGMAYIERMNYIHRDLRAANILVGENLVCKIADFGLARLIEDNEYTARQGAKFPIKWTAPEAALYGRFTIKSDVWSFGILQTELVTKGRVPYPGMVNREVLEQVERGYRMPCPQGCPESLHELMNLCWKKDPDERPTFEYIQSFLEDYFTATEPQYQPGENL
Platelet-derived growth factor receptor alpha (Homo sapiens), sequence (P16234 whole entry): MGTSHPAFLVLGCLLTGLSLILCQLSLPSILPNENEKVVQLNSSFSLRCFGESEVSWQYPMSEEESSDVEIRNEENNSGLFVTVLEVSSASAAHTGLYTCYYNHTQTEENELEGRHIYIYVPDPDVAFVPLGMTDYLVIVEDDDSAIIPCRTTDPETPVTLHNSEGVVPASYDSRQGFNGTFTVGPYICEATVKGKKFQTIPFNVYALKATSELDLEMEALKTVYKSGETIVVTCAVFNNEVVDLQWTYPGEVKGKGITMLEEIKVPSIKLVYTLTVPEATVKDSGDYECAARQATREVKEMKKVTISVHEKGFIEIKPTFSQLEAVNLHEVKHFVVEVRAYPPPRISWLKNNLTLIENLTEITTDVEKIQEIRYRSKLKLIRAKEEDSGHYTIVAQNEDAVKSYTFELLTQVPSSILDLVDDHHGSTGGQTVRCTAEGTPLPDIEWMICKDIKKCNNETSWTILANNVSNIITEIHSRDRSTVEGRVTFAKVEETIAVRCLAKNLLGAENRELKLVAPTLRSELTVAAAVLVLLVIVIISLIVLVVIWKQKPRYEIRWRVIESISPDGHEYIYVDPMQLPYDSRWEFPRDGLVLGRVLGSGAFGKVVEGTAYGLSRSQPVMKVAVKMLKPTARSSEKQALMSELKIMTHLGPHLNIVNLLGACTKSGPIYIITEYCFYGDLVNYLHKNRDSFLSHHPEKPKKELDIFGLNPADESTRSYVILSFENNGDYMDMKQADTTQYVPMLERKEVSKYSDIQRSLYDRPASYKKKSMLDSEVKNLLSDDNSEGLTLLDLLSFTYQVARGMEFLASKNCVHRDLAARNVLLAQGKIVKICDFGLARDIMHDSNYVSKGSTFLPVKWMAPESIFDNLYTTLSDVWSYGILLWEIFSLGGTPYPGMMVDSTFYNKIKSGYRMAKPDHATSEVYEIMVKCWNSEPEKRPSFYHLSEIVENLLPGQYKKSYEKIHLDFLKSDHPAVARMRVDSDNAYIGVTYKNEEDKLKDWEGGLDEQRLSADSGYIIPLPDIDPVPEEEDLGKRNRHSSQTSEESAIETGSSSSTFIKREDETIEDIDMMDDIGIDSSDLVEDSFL
Proto-oncogene tyrosine-protein kinase Src (Homo sapiens), sequence (P12931 2-536 limits assumed): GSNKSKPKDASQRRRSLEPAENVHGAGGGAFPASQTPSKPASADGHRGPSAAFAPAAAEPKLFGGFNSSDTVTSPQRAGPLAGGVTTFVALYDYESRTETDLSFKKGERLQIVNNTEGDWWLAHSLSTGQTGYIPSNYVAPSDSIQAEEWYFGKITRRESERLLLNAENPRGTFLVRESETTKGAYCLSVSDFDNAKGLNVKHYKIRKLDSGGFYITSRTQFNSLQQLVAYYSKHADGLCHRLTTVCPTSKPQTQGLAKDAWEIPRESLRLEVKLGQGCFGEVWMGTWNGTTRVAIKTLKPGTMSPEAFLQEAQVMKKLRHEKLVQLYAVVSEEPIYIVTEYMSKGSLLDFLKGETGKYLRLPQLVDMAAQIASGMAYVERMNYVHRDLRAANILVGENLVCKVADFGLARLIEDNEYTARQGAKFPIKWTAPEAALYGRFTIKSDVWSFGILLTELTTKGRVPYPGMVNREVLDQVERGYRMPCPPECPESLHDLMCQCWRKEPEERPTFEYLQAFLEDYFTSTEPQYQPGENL
Cytoplasmic tyrosine-protein kinase BMX (Homo sapiens), sequence (P51813 whole entry): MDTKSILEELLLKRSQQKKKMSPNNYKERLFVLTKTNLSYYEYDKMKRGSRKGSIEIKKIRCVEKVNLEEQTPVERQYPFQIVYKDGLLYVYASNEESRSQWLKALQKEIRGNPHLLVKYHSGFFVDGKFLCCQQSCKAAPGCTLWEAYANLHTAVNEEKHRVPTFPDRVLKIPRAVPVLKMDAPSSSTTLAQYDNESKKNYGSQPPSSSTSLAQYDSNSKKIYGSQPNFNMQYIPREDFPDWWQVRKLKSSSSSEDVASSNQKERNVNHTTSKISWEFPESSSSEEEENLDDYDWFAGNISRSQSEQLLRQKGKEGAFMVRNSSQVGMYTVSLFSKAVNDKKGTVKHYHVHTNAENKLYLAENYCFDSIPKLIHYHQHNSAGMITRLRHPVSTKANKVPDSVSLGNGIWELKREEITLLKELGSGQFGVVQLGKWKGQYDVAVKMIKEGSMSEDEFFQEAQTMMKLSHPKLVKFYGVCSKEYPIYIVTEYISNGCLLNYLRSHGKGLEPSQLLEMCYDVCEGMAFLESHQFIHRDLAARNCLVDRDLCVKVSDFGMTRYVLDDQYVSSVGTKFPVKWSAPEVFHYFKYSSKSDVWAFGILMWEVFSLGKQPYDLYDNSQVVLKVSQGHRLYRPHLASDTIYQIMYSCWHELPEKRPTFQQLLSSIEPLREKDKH

Q: What does the source list for Cc1ccc(NC(=O)c2cccc(C(F)(F)F)c2)cc1N1Cc2cnc(N)nc2N(C)C1=O?
A: Cmax [1]: 2410 ng/mL; inhibition [2]: 95%; AUC(0-t) [3]: 36400 ng·h/mL; inhibition [4]: 100%; half-life [5]: 12.4 h; Activity [6]: 41.9%; inhibition [7]: 99.7%; AUC(0-inf) [8]: 52500 ng·h/mL; Activity [9]: Dose-dependent effect; inhibition [10]: 99%; MRT inf [11]: 18.1 h; inhibition [12]: 98.1%; Tmax [13]: 2.7 h; inhibition [14]: 94.9%; Activity [15]: 14.9%; inhibition [16]: 98.1%; inhibition [17]: 99.1%; MSD [18]: 29 days; inhibition [19]: 93.5%; inhibition [20]: 98.9%; Activity [21]: Dose-dependent effect; inhibition [22]: 91.6%; inhibition [23]: 90.7%; inhibition [24]: 93.8%; inhibition [25]: 99.4%; inhibition [26]: 98.3%; Activity [27]: Non-Toxic; inhibition [28]: 95.9%

Q: Which Activity [29] does the source give for CC(=O)N1CCN(c2ccc(Nc3ncc4c(n3)N(C)C(=O)N(c3cc(NC(=O)c5cccc(C(F)(F)F)c5)ccc3C)C4)cn2)CC1 here?
A: Active
